The record followed here is ChEMBL document CHEMBL3808332, “Identification of novel aminopiperidine derivatives for antibacterial activity against Gram-positive bacteria” (Bioorg Med Chem Lett, 2016).

≈ marks a conversion by molar mass, not a printed value.

Series [1] deals with Staphylococcus aureus. Nature of the series: Antibacterial activity against methicillin-resistant Staphylococcus aureus after 24 hrs by microdilution method. Format: functional. (In general: Dilution methods test growth across graded concentrations, often in twofold steps.)
Series [2] deals with Enterococcus faecium. Nature of the series: Antibacterial activity against vancomycin-resistant Enterococcus faecium after 24 hrs by microdilution method. Format: functional.
A further series has as its system Enterococcus faecalis. Nature of the series: Antibacterial activity against vancomycin-resistant Enterococcus faecalis after 24 hrs by microdilution method. Type of series: functional.
For series [3], the system named is Streptococcus pneumoniae. Nature of the series: Antibacterial activity against Penicillin-resistant Streptococcus pneumoniae after 24 hrs by microdilution method. Type of series: functional.
The target of another series is T1, Peptide deformylase (Staphylococcus aureus, UniProt P68826).
T1 sequence (P68826 whole entry): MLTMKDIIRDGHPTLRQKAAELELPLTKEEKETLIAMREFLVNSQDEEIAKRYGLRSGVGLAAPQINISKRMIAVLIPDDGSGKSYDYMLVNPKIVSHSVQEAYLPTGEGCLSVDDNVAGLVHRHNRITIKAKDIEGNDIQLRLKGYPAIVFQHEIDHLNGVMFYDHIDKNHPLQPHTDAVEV
Nature of the series: Inhibition of Staphylococcus aureus PDF using formyl-methionine-alanine-serine as substrate assessed as increase in NADH levels by microtiter ELISA. For orientation: An ELISA detects its analyte on a solid surface through an enzyme-linked reagent.

Series [4] concerns the target T2, Peptide deformylase (Staphylococcus aureus) (UniProt P68826).
T2 sequence (whole entry): T1 sequence (P68826 whole entry)
Nature of the series: Inhibition of Staphylococcus aureus PDF using formyl-methionine-alanine-serine as substrate assessed as increase in NADH levels at 100 nM by microtiter ELISA.

For series [5], the target named is T2, Peptide deformylase (Staphylococcus aureus). Nature of the series: Inhibition of Staphylococcus aureus PDF using formyl-methionine-alanine-serine as substrate assessed as increase in NADH levels at 30 nM by microtiter ELISA.
The target is the same in series [6]. Nature of the series: Inhibition of Staphylococcus aureus PDF using formyl-methionine-alanine-serine as substrate assessed as increase in NADH levels at 10 nM by microtiter ELISA.
Series [7] has the same target. Nature of the series: Inhibition of Staphylococcus aureus PDF using formyl-methionine-alanine-serine as substrate assessed as increase in NADH levels at 3 nM by microtiter ELISA.
Series [8] in a line: Plasma clearance in iv/po dosed mouse by LC-MS/MS analysis. Format: ADME, organism-based. The method in brief:
(§1)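 Mice, n = 3–5 per group, given the compound intravenously and orally. Plasma pharmacokinetic parameters were derived: total plasma clearance, steady-state volume of distribution, apparent terminal elimination half-life, Tmax after oral dosing, and absolute oral bioavailability (%F).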

The nature of series [9]: Volume of distribution at steady state in iv/po dosed mouse plasma by LC-MS/MS analysis. Type of series: ADME, organism-based. The settings on record: read-out: Vdss. The method in brief:
as §1

The nature of series [10]: Apparent terminal half life in iv/po dosed mouse plasma by LC-MS/MS analysis. Format: ADME, organism-based. The settings on record: read-out: betat1/2(app) (converted). Summed up:
as §1

Series [11] is described as follows: Tmax in iv/po dosed mouse plasma by LC-MS/MS analysis. Type of series: ADME, organism-based. The method in brief:
as §1

Series [12] in a line: Apparent oral bioavailability in mouse plasma by LC-MS/MS analysis. Format: ADME, organism-based. The method in brief:
as §1

Series [13] has as its system Staphylococcus aureus. Nature of the series: Antibacterial activity against methicillin-resistant Staphylococcus aureus infected in po dosed mouse model assessed as inhibition of systemic infection administered bid for 3 days. Format: functional. Particulars: 72 h. The method in brief: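 Normal mice (n = 6/group) given a systemic ip challenge with a standard MRSA strain at 2 × 10⁸ CFU per mouse. Oral treatment twice daily for 3 days. Survival was scored at day 7, and ED50 with 95% CI was derived by probit analysis.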

Series [14] relates to Enterococcus faecium. Nature of the series: Antibacterial activity against vancomycin-resistant Enterococcus faecium infected in po dosed immunosuppressed mouse model assessed as inhibition of systemic infection administered bid for 3 days. Type of series: functional. The settings on record: 72 h. The method in brief: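 Immunosuppressed mice (n = 6/group) received a systemic ip infection with a standard vancomycin-resistant E. faecium strain at 1 × 10⁹ CFU per mouse. Dosing was oral, BID, for 3 days. ED50 and 95% CI came from probit analysis of day-7 survival.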

Series [15] relates to Streptococcus pneumoniae. Nature of the series: Antibacterial activity against Penicillin-resistant Streptococcus pneumoniae yonsei 15 infected in po dosed immunosuppressed mouse model assessed as inhibition of pulmonary infection administered bid for 3 days. Format: functional. Particulars: yonsei 15, po, 72 h. Summed up: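 Lung infection in immunosuppressed mice (n = 6/group) by intranasal inoculation with penicillin-resistant S. pneumoniae Yonsei15 at 1 × 10⁶ CFU per mouse. Treatment was oral, twice daily for 3 days. Day-7 survival was analysed by probit to give ED50 and 95% CI.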

The next series has as its system Escherichia coli. Nature of the series: Antibacterial activity against Escherichia coli after 24 hrs by microdilution method. Format: functional.
A further series concerns Pseudomonas aeruginosa. Nature of the series: Antibacterial activity against Pseudomonas aeruginosa after 24 hrs by microdilution method. Format: functional.

Take `CC(C)(C)[C@H](NC(=O)[C@H](CC1CCCC1)CN(O)C=O)C(=O)N1CCC(NCc2cc(F)c(F)cc2F)CC1`: the minimal inhibitory concentration (MIC) (commonly the lowest concentration found to suppress growth) in the series on Staphylococcus aureus [1] came to 1.6 µg/mL (≈ 2.88 µM); against Enterococcus faecium [2], 0.8 µg/mL (≈ 1.44 µM); with Enterococcus faecalis it was 0.8 µg/mL (≈ 1.44 µM); against Streptococcus pneumoniae [3], 0.4 µg/mL (≈ 0.721 µM). The IC50 (commonly the midpoint of a concentration-inhibition curve) at Peptide deformylase worked out at 30 nM. For the same compound, the inhibition (as a rule, the drop in the measured response relative to a control, in per cent) is 78% in series [4], 51% in series [5], 20% in series [6] and -3% in series [7]. In [8], the clearance is 19 mL/min/kg. For the same compound, the Vd in series [9] came out at 1.71 L/kg. The half-life in [10] was 63 min. Also, in [11], the Tmax – broadly, the time from dosing to the highest level – is 30 min. In series [12], the bioavailability (as a rule, the share of a dose that reaches the circulation, judged against a reference dose that is usually intravenous) was 95.8%. Also, the ED50 (in general, the dose at which the effect has come halfway, by size or by number of responders) in the series with Staphylococcus aureus [13] was 16.6 mg/kg; in the series on Enterococcus faecium [14], 13.3 mg/kg; in the series with Streptococcus pneumoniae [15] it was 3 mg/kg.
Turning to `CC(=O)NC[C@H]1CN(c2ccc(N3CCOCC3)c(F)c2)C(=O)O1` [LINEZOLID], the minimum inhibitory concentration (MIC) was 1.6 µg/mL (≈ 4.74 µM) in the series on Staphylococcus aureus [1]; 1.6 µg/mL (≈ 4.74 µM) in the series on Enterococcus faecium [2]; 0.8 µg/mL (≈ 2.37 µM) against Enterococcus faecalis; 0.8 µg/mL (≈ 2.37 µM) in the series with Streptococcus pneumoniae [3]; > 50 µg/mL in the series with Escherichia coli; > 50 µg/mL against Pseudomonas aeruginosa. In addition, the results for the 50% effective dose (ED50) in the series on Staphylococcus aureus [13], in the series on Enterococcus faecium [14] and in the series with Streptococcus pneumoniae [15] were 5 mg/kg, 11.4 mg/kg and 1.5 mg/kg, respectively.
